Data on six compounds can be found in publication PMC6487498 (Toxicology and applied pharmacology, 2018).

Data set [1] has as its system LPS-activated RAW264.7 macrophages. Kind of data set: Nitric oxide production. The class given is cell-based, mouse. The following applies: for effect of co-incubation on NO reduction by RID-B: ligand 5 μM with RID-B 1 μM.
For data set [2] the test system is unchanged. Kind of data set: IL-6 release. The note with it: LPS 500 ng/ml, 48 h. The class given is cell-based, mouse.
Data set [3] shares this test system. The data set can be described thus: TNF-α release. Type of data set: cell-based, mouse. The following applies: LPS 500 ng/ml, 48 h; for effect of co-incubation with RID-B on TNF-α levels: ligand with RID-B.
Data set [4] relates to RAW264.7 mouse macrophage cells. The data set can be described thus: Cell viability. The note with it: for effect of co-incubation on RID-B cytotoxicity: with RID-B 10 μM, LPS 500 ng/ml. The class given is cell-based.
Data set [5] deals with primary bone marrow macrophages. Kind of data set: Osteoclast differentiation with TRAP staining. The note with it: for effect on osteoclast development, ligand alone: receptor-saturating concentration, without RID-B; for effect of co-incubation on anti-osteoclastogenic effect of RID-B: with RID-B 300 nM; for number of osteoclasts: N = 4. The class given is cell-based, mouse.

For a further data set, the target named is human CB1 receptors (Homo sapiens, UniProt P21554). The data set can be described thus: Competition receptor binding vs [3H]CP-55,940, CHO-hCB1 membranes. The note with it: RID-B 1 μM; radioligand 0.2 nM; initial binding screen, data not shown.
Chain of human CB1 receptors (P21554 whole entry): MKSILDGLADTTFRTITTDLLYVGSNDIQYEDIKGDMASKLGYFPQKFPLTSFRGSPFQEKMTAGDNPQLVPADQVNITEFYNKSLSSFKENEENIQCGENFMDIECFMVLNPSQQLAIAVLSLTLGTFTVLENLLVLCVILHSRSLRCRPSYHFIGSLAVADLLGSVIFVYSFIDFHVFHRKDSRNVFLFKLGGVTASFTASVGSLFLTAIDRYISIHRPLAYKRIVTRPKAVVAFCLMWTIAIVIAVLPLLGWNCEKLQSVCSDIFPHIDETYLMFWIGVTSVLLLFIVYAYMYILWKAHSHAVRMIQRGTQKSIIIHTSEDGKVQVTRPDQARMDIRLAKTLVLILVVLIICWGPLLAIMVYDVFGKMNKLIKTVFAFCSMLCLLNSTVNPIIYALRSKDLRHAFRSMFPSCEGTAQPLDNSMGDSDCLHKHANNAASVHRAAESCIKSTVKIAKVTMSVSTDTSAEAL
Data set [6] has as its target T1, human CB2 receptors (Homo sapiens, UniProt P34972). The data set can be described thus: Competition receptor binding vs [3H]CP-55,940, CHO-hCB2 membranes.
Data set [7] addresses T1, human CB2 receptors. The data set can be described thus: [35S]GTPγS binding. The class given is biochemical. (GTPγS resists hydrolysis and so accumulates on activated G proteins.)
The target in data set [8] is T1, human CB2 receptors. The data set can be described thus: Forskolin-stimulated adenylyl cyclase activity in CHO-hCB2 cells. The class given is cell-based.
The subject of data set [9] is LPS-activated RAW264.7 macrophages. The data set can be described thus: IL-1α release. Type of data set: cell-based, mouse. The note with it: RID-B 1 μM; LPS 500 ng/ml, 48 h. In short, it runs like this:
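RAW264.7 mouse macrophages pre-incubated 1 h with test compound, then stimulated with LPS 500 ng/ml for 48 h. Media collected and stored at −20 °C. Mouse IL-1α measured by ELISA kit per manufacturer's instructions.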

Data set [10] has as its system CHO cells devoid of CB2 receptors. The data set can be described thus: G-protein activity in CHO cells devoid of CB2 receptors. The class given is biochemical, Chinese hamster. The note with it: data not shown.
Data set [11] has as its system CHO cells not expressing cannabinoid receptors. Kind of data set: Intracellular cAMP in CHO cells not expressing cannabinoid receptors. The following applies: data not shown. The class given is cell-based, Chinese hamster.

T1 sequence (P34972 whole entry): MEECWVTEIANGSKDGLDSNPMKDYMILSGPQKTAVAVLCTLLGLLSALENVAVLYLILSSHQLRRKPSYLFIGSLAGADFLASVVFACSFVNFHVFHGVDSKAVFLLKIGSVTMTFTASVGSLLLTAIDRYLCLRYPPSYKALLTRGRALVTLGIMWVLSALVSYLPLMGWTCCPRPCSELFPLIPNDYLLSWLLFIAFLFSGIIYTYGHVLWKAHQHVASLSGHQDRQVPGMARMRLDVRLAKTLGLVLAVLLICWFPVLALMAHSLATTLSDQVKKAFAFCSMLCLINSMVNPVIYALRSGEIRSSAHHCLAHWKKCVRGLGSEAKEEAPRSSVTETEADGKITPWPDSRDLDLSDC

Consider `Cc1c(C(=O)NN2CCOCC2)nn(-c2ccc(Cl)cc2Cl)c1-c1ccc(I)cc1` [AM-281], for which the “effect of co-incubation on NO reduction by RID-B” value (from here on “effect … on NO reduction by RID-B”) in data set [1] (LPS 500 ng/ml, 48 h) is listed as “did not alter NO levels compared to RID-B administered alone”. Also, the “IL-6 level, ligand alone” value in data set [2] (without RID-B, N = 4) turned out to be 1040 ± 119.4 pg/mL. For the same compound, the “TNF-α level, ligand alone” value in data set [3] (without RID-B, N = 4) is 21.3 ± 0.21 ng/mL. The “effect of co-incubation with RID-B on TNF-α levels” value (“effect of co-incubation with RID-B” below) in data set [3] is “significantly increases TNF-α levels”. Also, the “effect of co-incubation on RID-B cytotoxicity” value in data set [4] was “attenuated”. For the same compound, in data set [5], the “effect on osteoclast development, ligand alone” value (“effect on osteoclast development” for short) is recorded as “significantly reduce osteoclast development” and the “effect of co-incubation on anti-osteoclastogenic effect of RID-B” value (“effect of co-incubation … of RID-B” for short) is recorded as “little consequence on the effects of RID-B”.
In general, Kb refers to the equilibrium dissociation constant of an antagonist, usually derived from a functional assay. In the case of `CCC(=C(c1ccc(OCCN2CCCC2)cc1)c1ccc(OCCN2CCCC2)cc1)c1ccccc1` [RID-B, ridaifen-B], the “displacement of [3H]-CP-55,940 from human CB1 receptors” value on human CB1 receptors is greater than 50%. Also, the “displacement of [3H]-CP-55,940 from human CB2 receptors” value at human CB2 receptors [6] (RID-B 1 μM, radioligand 0.2 nM, initial binding screen, data not shown) is reported as greater than 50%. Besides, the “selectivity (affinity) for CB2 over CB1 receptors” value at human CB2 receptors [6] (ratio of Ki values) came out at 17 fold. Moreover, the “G-protein activation Imax (decrease below basal levels)” value at human CB2 receptors [7] (inverse agonism, N = 3) was −31.2 ± 0.37%. Also, the “Imax, increase of adenylyl cyclase activity (elevated cAMP levels)” value on human CB2 receptors [8] (10 μM forskolin, inverse agonism, N = 3) was 398 ± 30%. Further, the “decrease in the potency of WIN-55,212-2 to inhibit adenylyl cyclase activity” value on human CB2 receptors [8] (RID-B 3 μM co-incubation, efficacy unchanged, parallel rightward shift) was 11.2 fold. Moreover, at human CB2 receptors [8] (read-out: antagonist dissociation constant (Kb), RID-B 3 μM against WIN-55,212-2, N = 3), the Kb is 0.294 µM. Besides, the “effect on EC50 values of LPS for NO production” value in data set [1] (RID-B 300 nM, 500 nM, 1 μM) was “did not alter the EC50 values of LPS”. Moreover, the “reduction of NO production vs cells treated only with LPS” value in data set [1] (RID-B 1 μM alone, LPS 500 ng/ml, 48 h, N = 10) turned out to be 30.1 ± 5.1%. Moreover, the NO reduction in data set [1] (RID-B 1 μM co-incubated with CP-55,940 2 μM, LPS 500 ng/ml, 48 h, N = 10) was found to be 9.3 ± 4.6%. In addition, in data set [1] (RID-B 1 μM co-incubated with JWH-015 5 μM, LPS 500 ng/ml, 48 h, N = 4), the “NO levels reduced to” value is 51.1 ± 6.4%. Further, the “Emax of LPS-induced NO production” value in data set [1] (co-incubation with RID-B 300 nM, 48 h, N = 3) stood at 19.4 ± 3.8 µM; in data set [1] (co-incubation with RID-B 500 nM, 48 h, N = 3), 22.0 ± 9.9 µM; in data set [1] (co-incubation with RID-B 1 μM, 48 h, N = 4) it was 18.2 ± 4.7 µM. In data set [9], this compound yielded an IL-1α level of 73.1 ± 4.7 pg/mL. In data set [9], the “reduction of IL-1α level” value is 52.3%. For the same compound, in data set [2] (RID-B 1 μM), the “reduction of LPS-induced IL-6 increase” value was 45%. In [2] (RID-B 1 μM, N = 4), this compound yielded an IL-6 level of 349.9 ± 34.9 pg/mL. Besides, in [3] (RID-B 1 μM), the “effect on TNF-α levels” value was “slight but non-significant increase in TNF-α levels”. Further, the “decrease of cell viability” value in data set [4] (RID-B 10 μM alone, 4 h exposure to LPS, N = 4) is given as 34.0 ± 5.4%. The “effect on cell viability” value in data set [4] (RID-B 1 or 3 μM, forty-eight hour exposure to LPS 500 ng/ml) is given as “no effect on cell viability”. Also, the number of osteoclasts in [5] (RID-B 300 nM alone, vehicle 339.1 ± 15.6) worked out at 174.4 ± 19.2 osteoclasts per well; in data set [5] (RID-B 300 nM co-incubated with AM-630) it was 94.6 ± 15.6 osteoclasts per well. Besides, the “maximal decrease in the number of osteoclasts” value in data set [5] (RID-B 300 nM, M-CSF and RANKL, 4 days, drugs on days 2 and 3) is listed as 48.6%. Further, the “effect on G-protein activity” value in data set [10] is on record as “no effect on G-protein activity”. Further, in data set [11], the “effect on intracellular cAMP levels” value is “does not alter intracellular cAMP levels”.
In the case of SR-144528 [reference compound], in data set [1] (LPS 500 ng/ml, 48 h), the “effect … on NO reduction by RID-B” value is on record as “did not alter NO levels compared to RID-B administered alone”.
Turning to `COc1ccc(C(=O)c2c(C)n(CCN3CCOCC3)c3cc(I)ccc23)cc1` [AM-630], the “effect … on NO reduction by RID-B” value in data set [1] (LPS 500 ng/ml, 48 h) is “did not alter NO levels compared to RID-B administered alone”. The “effect of co-incubation with RID-B” value in [3] was “significantly increases TNF-α levels”. In data set [5] (AM-630 alone (1 μM in Fig. 7), vehicle 339.1 ± 15.6), this compound displayed a number of osteoclasts of 168.1 ± 15.4 osteoclasts per well.
By Emax is commonly meant the maximal effect, on the per cent scale that the assay sets. Take `CCCCCCC(C)(C)c1ccc(C2CC(O)CCC2CCCO)c(O)c1` (stereo not drawn) [CP-55,940, 5-(1,1-dimethylheptyl)-2-[5-hydroxy-2-(3-hydroxypropyl)cyclohexyl]phenol]: the Emax on human CB2 receptors [7] (read-out: G-protein activation Emax) is 25.4 ± 3%. The “effect of co-incubation with RID-B” value in [3] was “have no effect”. Besides, in data set [4], the “effect of co-incubation on RID-B cytotoxicity” value is “attenuated”. Also, in [5], the “effect on osteoclast development” value was “marginally reduced osteoclast formation” and the “effect of co-incubation … of RID-B” value is recorded as “significantly attenuated the anti-osteoclastogenic effects produced by RID-B”.
For the compound `CCCn1c(C)c(C(=O)c2cccc3ccccc23)c2ccccc21` [JWH-015], in data set [3], the “effect of co-incubation with RID-B” value was “have no effect”. In [5], the “effect on osteoclast development” value is “significantly reduce osteoclast development” and the “effect of co-incubation … of RID-B” value is listed as “little consequence on the effects of RID-B”.
